Measurements from ChEMBL document CHEMBL1136978, “Aryl urea derivatives of spiropiperidines as NPY Y5 receptor antagonists” (Bioorg Med Chem Lett, 2009).

Legend:
Format in all cases: ADME, organism-based
[1] = Plasma concentration in rat at 10 mg/kg, po after 2 hrs; design: dose 10 mg/kg, route oral
Summary of the method: (§1)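 Single oral dose of 10 mg/kg to rats (n = 3). Plasma (µM), brain (nmol/g tissue) and CSF (µM) levels taken at 2 h post-dose.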

[2] = Drug level in rat cerebrospinal fluid at 10 mg/kg, po after 2 hrs; design: dose 10 mg/kg, route oral; conditions: read-out: Drug uptake; summary of the method: as §1
[3] = tested on: Brain; experiment: Drug level in rat brain at 10 mg/kg, po after 2 hrs measured per gram of tissue; design: dose 10 mg/kg, route oral; conditions: in vivo; summary of the method: as §1
[4] = Oral bioavailability in rat at 3 mg/kg, iv and 10 mg/kg, po; conditions: in vivo

| concentration at 2 h [1] [nM] | concentration at 2 h [2] [nM] | Drug uptake [3] [nmol/g] | bioavailability [4] [%] | Compound |
| --- | --- | --- | --- | --- |
| 1420 | < 10 | 1.09 | – | O=C1OC2(CCN(C(=O)Nc3cc(-c4ccc(Cl)cc4)no3)CC2)c2ccccc21 |
| 360 | – | 0.029 | 8 | O=C1NC2(CCN(C(=O)Nc3cnc(-c4ccccc4)cn3)CC2)c2ccccc21 |
| 2980 | 100 | 2.92 | 49 | O=C1OC2(CCN(C(=O)Nc3cnc(-c4ccccc4)cn3)CC2)c2ccccc21 |

The remaining lines, values behind:

| Compound | concentration at 2 h [1] [nM] | concentration at 2 h [2] [nM] | Drug uptake [3] [nmol/g] | bioavailability [4] [%] |
| --- | --- | --- | --- | --- |
| O=C1Cc2ccccc2C2(CCN(C(=O)Nc3cnc(-c4ccccc4)cn3)CC2)N1 | – | – | – | 3 |
| O=C1OC2(CCN(C(=O)Nc3ncc(-c4ccccc4)cn3)CC2)c2ccccc21 | 3860 | 130 | 0.26 | – |
